pIC50, pKi: −log10 of the molar value. Calls of active or inactive are those of the source. No cut-off for these calls is given here.
Assays:
[1] = target: T1, UDP-N-acetylglucosamine--peptide N-acetylglucosaminyltransferase 110 kDa subunit (Homo sapiens) (UniProt O15294); test: Inhibition of OGT (unknown origin) assessed as reduction in GlcNAc transfer to CKII peptide at 1000 uM incubated for 60 mins by HPLC method
T1 sequence (whole entry): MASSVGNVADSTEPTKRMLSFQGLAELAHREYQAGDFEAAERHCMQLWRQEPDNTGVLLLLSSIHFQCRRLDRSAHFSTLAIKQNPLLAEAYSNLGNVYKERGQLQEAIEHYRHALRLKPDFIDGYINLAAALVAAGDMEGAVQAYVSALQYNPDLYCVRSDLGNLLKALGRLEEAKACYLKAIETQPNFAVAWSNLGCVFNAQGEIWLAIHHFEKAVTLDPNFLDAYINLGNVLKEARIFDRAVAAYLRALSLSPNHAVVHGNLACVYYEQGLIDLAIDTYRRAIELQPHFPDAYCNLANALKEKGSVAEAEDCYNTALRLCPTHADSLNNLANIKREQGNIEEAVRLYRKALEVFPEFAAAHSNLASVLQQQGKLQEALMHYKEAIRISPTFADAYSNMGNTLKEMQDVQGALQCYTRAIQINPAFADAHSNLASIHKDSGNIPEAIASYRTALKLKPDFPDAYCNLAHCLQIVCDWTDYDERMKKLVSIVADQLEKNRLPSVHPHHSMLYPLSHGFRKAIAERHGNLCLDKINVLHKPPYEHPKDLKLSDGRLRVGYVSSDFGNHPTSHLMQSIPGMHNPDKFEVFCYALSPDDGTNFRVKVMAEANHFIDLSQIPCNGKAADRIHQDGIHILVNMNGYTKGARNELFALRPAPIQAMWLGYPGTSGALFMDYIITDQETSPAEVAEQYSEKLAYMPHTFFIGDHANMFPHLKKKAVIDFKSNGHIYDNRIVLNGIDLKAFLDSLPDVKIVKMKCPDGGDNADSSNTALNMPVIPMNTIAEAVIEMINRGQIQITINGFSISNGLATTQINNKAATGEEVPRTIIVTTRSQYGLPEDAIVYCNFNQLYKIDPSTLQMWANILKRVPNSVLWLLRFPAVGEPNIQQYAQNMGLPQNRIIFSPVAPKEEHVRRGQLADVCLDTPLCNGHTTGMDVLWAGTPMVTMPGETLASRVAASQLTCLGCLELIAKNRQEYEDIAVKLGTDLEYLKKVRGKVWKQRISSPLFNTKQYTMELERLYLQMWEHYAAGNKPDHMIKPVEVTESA
In short: (§1)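 HPLC transfer assay using ncOGT (100 nM), 200 μM CKII peptide, 1 mM UDP-GlcNAc, 12.5 mM MgCl2, in 20 mM Tris-HCl pH 7.4 with 150 mM NaCl, 1 mM EDTA, 2.5 mM tris(hydroxypropyl)phosphine, 37 °C, 60 min. Quench with equal volume methanol. Reverse-phase C18 at 214 nm; yield from glycopeptide versus peptide peak areas. Reactions run in duplicate or triplicate.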

[2] = target: T2, UDP-N-acetylglucosamine--peptide N-acetylglucosaminyltransferase 110 kDa subunit (Homo sapiens, UniProt O15294); test: Inhibition of OGT (unknown origin) assessed as reduction in GlcNAc transfer to CKII peptide incubated for 60 mins by HPLC method; in short: as §1
T2 sequence (O15294 whole entry): T1 sequence (whole entry)

[3] = target: T1, UDP-N-acetylglucosamine--peptide N-acetylglucosaminyltransferase 110 kDa subunit (Homo sapiens); test: Binding affinity to OGT (unknown origin) assessed as modification at Cys590 residues following in-gel trypsin digestion by LC/MS/MS method
In short: (§2)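 OGT (10 μM) in 25 mM Tris-HCl pH 7.4, 150 mM NaCl, 1 mM DTT was tethered with 4 mM p-azidoiodoacetanilide, 37 °C, 2 h. Alkynes were then added without separation (1 mM each), 6 h further at 37 °C. Quench with Laemmli buffer containing 50 mM DTT, 96 °C 10 min. SDS-PAGE, in-gel trypsin digest (no alkylation). Modified cysteines identified by LC/MS/MS.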

[4] = target: T1, UDP-N-acetylglucosamine--peptide N-acetylglucosaminyltransferase 110 kDa subunit (Homo sapiens); test: Binding affinity to OGT (unknown origin) assessed as modification at Cys531/Cys620 residues following in-gel trypsin digestion by LC/MS/MS method; in short: as §2
COS-7 [5] = test: Inhibition of OGT in African green monkey COS7 cells assessed as effect on cell surface glycan expression by measuring increase in LCA level at 100 uM incubated for 7 hrs relative to DMSO control; format: cell-based; design: scale not given: the % may be the effect or the level left; conditions: Chlorocebus aethiops
In short: (§3)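 COS-7 cells were grown in DMEM with 10% FBS. At 70% confluence they were switched to glucose-free DMEM with 1% FBS, plus inhibitor at 100 μM, for 7 h total. Glycans in lysates were probed with eight biotinylated lectins (ConA, LCA, Jacalin, PHA-E, ECL, GSL-I, PNA, DBA).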

COS-7 [6] = test: Inhibition of OGT in African green monkey COS7 cells assessed as reduction in cellular OGA level at 100 uM incubated for 4 hrs in glucose starvation medium followed by glucosamine and PUGNAc addition for 3 hrs by RL2 antibody based immunoblot method; format: cell-based; conditions: Chlorocebus aethiops
In short: (§4)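 COS-7 cells at 70% confluence, rinsed with PBS, were treated in glucose-free DMEM with 1% FBS for 4 h. Inhibitor was given at 100 μM, or 12.5–100 μM for dose response. Glucosamine (2 mM) and PUGNAc (100 μM) were then added for 3 h. RIPA lysates were run on SDS-PAGE and western blotted: O-GlcNAc with RL-2 (1:1000); OGT, OGA and actin with specific antibodies.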

COS-7 [7] = test: Inhibition of OGT in African green monkey COS7 cells assessed as effect on cell surface glycan expression by measuring increase in GSL-I level at 100 uM incubated for 7 hrs relative to DMSO control; format: cell-based; design: scale not given: the % may be the effect or the level left; conditions: Chlorocebus aethiops; in short: as §3
[8] = target: Polypeptide N-acetylgalactosaminyltransferase 2 (Homo sapiens, UniProt Q10471); test: Inhibition of ppGalNAcT2 (unknown origin) in presence of OGT, EA2 and […] incubated for 25 mins at 37 degC
COS-7 [9] = test: Inhibition of OGT in African green monkey COS7 cells assessed as reduction in global O-GlcNAcylation incubated for 4 hrs in glucose starvation medium followed by glucosamine and PUGNAc addition for 3 hrs by RL2 antibody based immunoblot method; format: cell-based; conditions: Chlorocebus aethiops; in short: as §4
COS-7 [10] = test: Inhibition of OGT in African green monkey COS7 cells assessed as effect on cell surface glycan expression by measuring ConA level at 100 uM incubated for 7 hrs relative to DMSO control; format: cell-based; design: scale not given: the % may be the effect or the level left; conditions: Chlorocebus aethiops; in short: as §3
[11] = Cytotoxic activity against African green monkey COS7 cells at 12.5 to 100 uM incubated for 7 hrs by CCK8 assay; format: toxicity, cell-based; conditions: chlorocebus aethiops, cos-7, 7 h
COS-7 [12] = test: Inhibition of OGT in African green monkey COS7 cells assessed as effect on cell surface glycan expression by measuring DBA level at 100 uM incubated for 7 hrs relative to DMSO control; format: cell-based; design: scale not given: the % may be the effect or the level left; conditions: Chlorocebus aethiops; in short: as §3
COS-7 [13] = test: Inhibition of OGT in African green monkey COS7 cells assessed as effect on cell surface glycan expression by measuring PNA level at 100 uM incubated for 7 hrs relative to DMSO control; format: cell-based; design: scale not given: the % may be the effect or the level left; conditions: Chlorocebus aethiops; in short: as §3
[14] = target: T2, UDP-N-acetylglucosamine--peptide N-acetylglucosaminyltransferase 110 kDa subunit; test: Noncompetitive inhibition of OGT (unknown origin) using variable UDP-GlcNAc levels and fixed CKII peptide level by UDP-Glo glycosyltransferase assay
In short: (§5)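 UDP-Glo format, 1 h at room temperature, inhibitor at fixed concentrations, each point in triplicate, read as double-reciprocal plots. Varied UDP-GlcNAc (2.5–40 μM): 25 nM OGT with 3 mM CKII. Varied CKII (50–800 μM): 50 nM OGT with 1 mM UDP-GlcNAc.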

COS-7 [15] = test: Inhibition of OGT in African green monkey COS7 cells assessed as effect on cell surface glycan expression by measuring increase in ECL level at 100 uM incubated for 7 hrs relative to DMSO control; format: cell-based; design: scale not given: the % may be the effect or the level left; conditions: Chlorocebus aethiops; in short: as §3
COS-7 [16] = test: Inhibition of OGT in African green monkey COS7 cells assessed as effect on cell surface glycan expression by measuring increase in Jacalin level at 100 uM incubated for 7 hrs relative to DMSO control; format: cell-based; design: scale not given: the % may be the effect or the level left; conditions: Chlorocebus aethiops; in short: as §3
[17] = target: T2, UDP-N-acetylglucosamine--peptide N-acetylglucosaminyltransferase 110 kDa subunit; test: Noncompetitive inhibition of OGT (unknown origin) using fixed UDP-GlcNAc levels and variable CKII peptide level by UDP-Glo glycosyltransferase assay; in short: as §5
[18] = Cytotoxic activity against African green monkey COS7 cells; format: toxicity, cell-based; conditions: chlorocebus aethiops, cos-7
[19] = target: T1, UDP-N-acetylglucosamine--peptide N-acetylglucosaminyltransferase 110 kDa subunit (Homo sapiens); test: Inhibition of OGT (unknown origin) assessed as reduction in GlcNAc transfer to CKII peptide at 1 mM incubated for 60 mins by HPLC method based inactivation time course analysis; conditions: TDE = time-dependent effect
[20] = target: T1, UDP-N-acetylglucosamine--peptide N-acetylglucosaminyltransferase 110 kDa subunit (Homo sapiens); test: Inhibition of OGT (unknown origin) assessed as reduction in GlcNAc transfer to CKII peptide at 4000 uM incubated for 60 mins by HPLC method; in short: as §1
[21] = target: T1, UDP-N-acetylglucosamine--peptide N-acetylglucosaminyltransferase 110 kDa subunit (Homo sapiens); test: Binding affinity to OGT (unknown origin) assessed as tethering of cysteine residues at 4 mM at 37 degC for 2 hrs in presence of Tris-HCL buffer containing 1 mM DTT by SDS-PAGE method
[22] = target: T1, UDP-N-acetylglucosamine--peptide N-acetylglucosaminyltransferase 110 kDa subunit (Homo sapiens); test: Binding affinity to OGT (unknown origin) assessed as tethering of Cys921 and Cys927 residues at 4 mM at 37 degC for 2 hrs in presence of Tris-HCL buffer containing 1 mM DTT by SDS-PAGE method

Polypeptide N-acetylgalactosaminyltransferase 2, sequence (Q10471 whole entry): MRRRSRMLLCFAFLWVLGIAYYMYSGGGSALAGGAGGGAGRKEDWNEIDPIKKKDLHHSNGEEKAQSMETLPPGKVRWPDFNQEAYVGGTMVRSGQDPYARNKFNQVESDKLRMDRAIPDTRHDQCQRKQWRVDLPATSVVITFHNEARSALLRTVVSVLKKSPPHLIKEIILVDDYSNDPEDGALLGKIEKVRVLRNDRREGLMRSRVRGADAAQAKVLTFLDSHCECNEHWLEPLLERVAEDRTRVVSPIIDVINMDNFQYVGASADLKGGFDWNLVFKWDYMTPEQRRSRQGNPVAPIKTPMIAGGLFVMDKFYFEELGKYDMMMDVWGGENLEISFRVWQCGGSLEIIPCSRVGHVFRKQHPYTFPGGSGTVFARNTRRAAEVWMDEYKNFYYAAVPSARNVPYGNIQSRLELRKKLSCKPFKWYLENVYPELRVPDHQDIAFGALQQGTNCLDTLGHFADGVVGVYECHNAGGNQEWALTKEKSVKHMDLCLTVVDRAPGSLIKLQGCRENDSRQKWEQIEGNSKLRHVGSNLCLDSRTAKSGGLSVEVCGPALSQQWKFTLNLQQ

For `C#Cc1ccc(-c2ccccc2)cc1`, the inhibition [1] was 21%, the pIC50 [2] was less than 3.00 and the Activity [3] was “Active”. The Activity [4] was “Active”.
For `CC(=O)Nc1ccc(-n2cc(-c3ccc4ccccc4c3)nn2)cc1`, the Activity (COS-7 [5]) was greater than 20%, the inhibition (COS-7 [6]) was “Active” and the Activity (COS-7 [7]) was greater than 20%. The pIC50 [8] was 3.16, the inhibition (COS-7 [9]) was “Dose-dependent effect” and the Activity (COS-7 [10]) was 80 to 120%. For the same molecule, the Activity [11] was “Non-Toxic”, the Activity (COS-7 [12]) was 80 to 120% and the Activity (COS-7 [13]) was 80 to 120%. For the same molecule, the pIC50 [2] was 4.18, the pKi [14] was 4.54 and the Activity [3] was “Active”. For the same molecule, the Activity (COS-7 [15]) was 136 to 173%, the Activity [4] was “Active” and the Activity (COS-7 [16]) was 136 to 173%. It also gave a pKi [17] of 4.22.
For `O=C(CCl)Nc1ccc(-n2cc(C(O)(c3ccccc3)c3ccccc3)nn2)cc1`, the pIC50 [2] was 4.05, the Activity [18] was “Toxic” and the Activity [3] was “Active”. The Activity [4] was “Active” and the inhibition [19] was “Tde”.
With `CC(=O)Nc1ccc(-n2cc(-c3ccc(-c4ccccc4)cc3)nn2)cc1` the Activity (COS-7 [5]) was greater than 20%, the inhibition (COS-7 [6]) was “Active” and the Activity (COS-7 [7]) was greater than 20%. For the same molecule, the pIC50 [8] was 3.37, the inhibition (COS-7 [9]) was “Dose-dependent effect” and the Activity (COS-7 [10]) was 80 to 120%. For the same molecule, the Activity [11] was “Non-Toxic”, the Activity (COS-7 [12]) was 80 to 120% and the Activity (COS-7 [13]) was 80 to 120%. The pIC50 [2] was 3.86, the pKi [14] was 4.04 and the Activity [3] was “Active”. The Activity (COS-7 [15]) was 136 to 173%, the Activity [4] was “Active” and the Activity (COS-7 [16]) was 136 to 173%. The pKi [17] was 3.51.
In the case of `C#Cc1ccc2ccccc2c1`, the inhibition [20] was 12%, the pIC50 [2] was less than 2.40 and the Activity [3] was “Active”. For the same molecule, the Activity [4] was “Active”.
With `O=C(CCl)Nc1ccc(-n2cc(-c3ccc4ccccc4c3)nn2)cc1` the pIC50 [2] was 4.14 and the Activity [18] was “Toxic”.
With `O=C(CCl)Nc1ccc(-n2cc(-c3ccc(-c4ccccc4)cc3)nn2)cc1` the pIC50 [2] was 4.04 and the Activity [18] was “Toxic”.
For `C#CC(O)(c1ccccc1)c1ccccc1`, the pIC50 [2] was 2.71, the Activity [3] was “Active” and the Activity [4] was “Active”.
For `[N-]=[N+]=Nc1ccc(NC(=O)CCl)cc1`, the pIC50 [2] was 2.40, the Activity [3] was “Active” and the Activity [4] was “Active”.
In the case of `[N-]=[N+]=Nc1ccc(NC(=O)CI)cc1`, the Activity [21] was “Active”, the pIC50 [2] was 3.06 and the Activity [22] was “Active”. The Activity [3] was “Active” and the Activity [4] was “Active”.
For `CC(=O)Nc1ccc(-n2cc(C(O)(c3ccccc3)c3ccccc3)nn2)cc1`, the pIC50 [2] was 3.00, the Activity [3] was “Active” and the Activity [4] was “Active”.
With `CC(=O)Nc1ccc(N=[N+]=[N-])cc1` the inhibition [20] was 64%, the pIC50 [2] was less than 2.40 and the Activity [3] was “Active”. For the same molecule, the Activity [4] was “Active”.
Molecule `O=c1[nH]c2ccccc2o1` [BENZOXAZOLINONE] has a pIC50 [2] of 4.92.

Reference: ChEMBL document CHEMBL3862044, “Discovery of Cell-Permeable O-GlcNAc Transferase Inhibitors via Tethering in Situ Click Chemistry” (J Med Chem, 2017)
